# Shown are actives, neighbours in structure and some others; about 1.9% of the full set was active somewhere.
# HGIII-sPLA2 inh: Inhibits HGIII-sPLA2 liposome hydrolysis, primary screen | hit rate 0.56% among 370,000 | Q9NZ20 | inhibition, % at 12.2 µM | QFRET BODIPY PC-A2 liposome hydrolysis, fluorescence;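 active means inhibition above mean plus 3 SD of compounds lying within the high and low control bounds, cut at about 19% in these data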;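 further: 0% = median of test compound wells and 100% = no enzyme DMSO wells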
# Target sequence (Q9NZ20 whole entry, looked up): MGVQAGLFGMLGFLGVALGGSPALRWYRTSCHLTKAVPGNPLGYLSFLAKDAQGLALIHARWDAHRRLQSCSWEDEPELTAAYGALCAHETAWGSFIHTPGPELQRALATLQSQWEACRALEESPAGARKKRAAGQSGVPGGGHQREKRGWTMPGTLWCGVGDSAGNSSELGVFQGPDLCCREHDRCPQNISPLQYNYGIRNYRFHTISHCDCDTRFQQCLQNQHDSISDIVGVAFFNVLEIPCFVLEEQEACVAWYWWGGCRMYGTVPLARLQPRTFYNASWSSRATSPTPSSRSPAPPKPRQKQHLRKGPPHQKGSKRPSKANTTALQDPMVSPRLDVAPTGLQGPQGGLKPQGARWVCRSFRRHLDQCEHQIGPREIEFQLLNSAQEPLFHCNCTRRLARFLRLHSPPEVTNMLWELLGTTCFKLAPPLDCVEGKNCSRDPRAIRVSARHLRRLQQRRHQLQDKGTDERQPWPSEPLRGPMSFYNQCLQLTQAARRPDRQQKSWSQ
# PLCb3 inh: blocks human PLC-beta3 enzyme activity; Q01970; Purified PLC-beta3, fluorogenic substrate, fluorescence; hit rate 0.18% among 370,000; inhibition, % at 12.2 µM; in the data active means inhibition above about 11%;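 further: 0% = median of compound wells on plate and 100% = full blocker control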
# PLC-gamma1 inh: inhibitors of human phospholipase C gamma1. AID 720700. inhibition, % at 12.2 µM. hit rate 0.84% among 370,000. P19174. purified PLC-gamma1, fluorogenic substrate, fluorescence
# ASAP1 GAP inh: ASAP1 ArfGAP inhibition; ASAP1-stimulated ARF1 GTP hydrolysis, GDP FP detection; inhibition, % at 16.5 µM; hit rate 0.19% among 360,000; in the data active means inhibition above about 25%;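 further: 0% = vehicle with enzyme and substrate and 100% = no enzyme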
# ARFGAP1 inhibitor: rat ARFGAP1 inhibition; Arfgap1-stimulated ARF1 GTP hydrolysis, GDP FP detection; hit rate 0.26% among 360,000; inhibition, % at 16.5 µM; Q62848;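 active means inhibition above a per-plate limit, mean inhibition of low control wells plus 3 SD, cut at about 25% in these data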;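 further: 0% = DMSO wells with enzyme and 100% = wells lacking Arfgap1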
# Target sequence (Q62848 1-136 limits assumed): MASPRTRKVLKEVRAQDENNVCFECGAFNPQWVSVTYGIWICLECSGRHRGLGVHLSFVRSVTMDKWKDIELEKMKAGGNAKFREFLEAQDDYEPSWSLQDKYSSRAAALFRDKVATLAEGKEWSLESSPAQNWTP
#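 Material: rat Arfgap1 GAP domain (His6, aa 1-136), purified enzyme. Also added: human ARF1(Δ1-17)-GTP substrate. Compound dosing: 16.5 µM single point, 1.26% DMSO. Timing: enzyme reaction 120 min at 25 °C after 20 min preincubation. Signal: GDP detection by fluorescence polarization. Read-out basis: percent inhibition of GAP-stimulated GDP formation, scaled between DMSO and no-Arfgap1 medians.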
# PLCg1 ctr: inhibits human PLC-gamma1 in PLC-beta3 counter-screen. shares compounds with PLC-gamma1 inh. purified PLC-gamma1, fluorogenic substrate, fluorescence. inhibition, % at 12.3 µM. hit rate 3.1% among 3,300
# PLCbeta3 conf: confirmation of human PLC-beta3 inhibitors; shares compounds with PLC-gamma1 inh; purified PLC-beta3, fluorogenic substrate fluorescence; inhibition, % at 12.3 µM; hit rate 1% among 3,300; AID 743261; in the data active means inhibition above about 11%
# Numbers without * were called inactive; . = no result given. Unless noted, no stated cut-off is given here; in the data, active means inhibition above about 9.5%; inactive means the rest.
SMILES,HGIII-sPLA2 inh,PLCb3 inh,PLC-gamma1 inh,ASAP1 GAP inh,ARFGAP1 inhibitor,PLCg1 ctr,PLCbeta3 conf
Fc1ccc(C(c2nnnn2Cc2cccs2)N2CCN(c3ccccc3)CC2)cc1 (stereo not given),-1,2,3,-5,-7,.,.
CCOc1ccc(CCNC(=O)CCn2cccc2)cc1OCC,-3,5,11*,4,1,-3,2
CC(C)CC(N)c1csc(NC(=O)Nc2ccccc2Cc2ccccc2)n1 (stereo not given),19,5,3,4,5,.,.
COc1ccc(C(CCNC(C)c2ccccc2)C(C)C)cc1 (stereo not given),5,-5,0,-4,1,.,.
O=C(NCc1cccc(Cl)c1)O[C@H]1CC[C@@]23CCCN2C(=O)CCC[C@H]3C1,-3,-1,0,.,.,.,.
CC1CCN(N=Nc2nc3c([nH]2)c(=O)n(C)c(=O)n3C)CC1,0,8,9.9*,-14,-1,-2,3
CCn1c(=O)n2n(c1=O)[C@]1(C=C(C)C2)CN(Cc2ccc(OC)cc2OC)C(NC(=O)c2ccccc2)=N1,18,0,3,.,.,.,.
O=C1CCCC2=C1C(c1ccc(Br)cc1)c1c([nH]c(=S)[nH]c1=O)N2 (stereo not given),2,-22,-6,1,-7,.,.
Cc1ccc(CNC(=O)CCCC(=O)O)cc1,6,11*,5,10,0,-6,-2
CN(CCc1ccccn1)C1CCCN(S(=O)(=O)c2ccc(F)c(Cl)c2)C1 (stereo not given),-7,-7,11*,5,1,-5,-3
O=C(NC1CCCCN(Cc2ccc(Cl)cc2)C1=O)c1cccc(F)c1 (stereo not given),16,4,6,.,.,.,.
Cc1c(-c2nnc(SCC(=O)O)n2-c2ccccc2Br)nnn1-c1ccccc1,-5,2,14*,11,-2,-7,-27
COc1ccc(-c2nnc(SCC(=O)N/N=C\C=C/c3ccco3)n2-c2ccc(C)cc2)cc1,-12,-10,-3,.,.,.,.
O=C(Cn1cc([N+](=O)[O-])cn1)N1CCc2ccccc21,9,0,-2,-12,3,.,.
O=C(COC(=O)c1cc(S(=O)(=O)N2CCCCC2)ccc1Cl)NC1CCCCC1,-1,3,2,-10,-12,.,.
CNC(=O)C1(C)Cc2c(-c3ccc(NC(C)=O)cc3)ccnc2O1 (stereo not given),0,0,-1,3,3,.,.
Cc1ccc(NS(=O)(=O)c2ccc(NC(=O)CSc3ccc(Cl)cc3)cc2)c(C)c1,-22,7,13*,11,5,-5,-5
COc1cc(NS(=O)(=O)c2ccc(NC(=O)NC3CCCCC3)cc2)nc(OC)n1,-18,3,10*,-3,-2,-5,0
COc1ccc(C(c2nnnn2Cc2cccs2)N2CCN(c3ccccc3F)CC2)cc1OC (stereo not given),2,14*,11*,-5,-6,5,4
C=CCNC(=S)NNC(=O)CCC(O)CCCCC (stereo not given),5,12*,9,-6,-4,-4,-1
COC(C(=O)NNS(=O)(=O)c1ccccc1[N+](=O)[O-])c1ccccc1 (stereo not given),9,-4,1,8,7,.,.
CC1CCN(CC(=O)N2c3ccccc3CC2C)CC1 (stereo not given),2,-2,0,3,-3,.,.
O=C1COc2ccc(C(=O)COC(=O)CCCOc3ccccc3)cc2N1,-8,11*,1,-9,2,-6,-3
COC(=O)[C@]12C[C@H](CC(=O)NCCCN3CCCC3=O)C(=O)N(Cc3ccc(Cl)cc3Cl)C1=C[C@H](COCc1ccccc1)O[C@@H]2C,-15,2,1,.,.,.,.
CCOc1ccc(CCNC(=O)c2[nH]c(C)c(C(C)=O)c2C)cc1OCC,17,-3,9.8*,-2,0,2,3
SMILES,HGIII-sPLA2 inh,PLCb3 inh,PLC-gamma1 inh,ASAP1 GAP inh,ARFGAP1 inhibitor,PLCg1 ctr,PLCbeta3 conf
Cc1ccc(CNC(=O)Cn2cccc2C(=O)c2ccccc2)cc1,-2,3,12*,1,-14,-6,-5
O[C@H](COc1ccc(OC(F)(F)F)cc1)CN1CCC(C(O)(c2ccccc2)c2ccccc2)CC1,-12,-1,0,.,.,.,.
CC(C)(C)OC(=O)N1CCC[C@H]1C(=O)N1CCC[C@H]1C(=O)NCc1ccncc1,6,4,12*,13,-2,-4,-73
COc1ccccc1CNC(=O)C1CCC(=O)N(CCCN2CCCC2=O)C1 (stereo not given),8,2,9.9*,3,5,-4,-2
Cc1c(/C=N/Nc2nc3ccccc3[nH]2)c2ccccc2n1C,6,-32,-21,9,0,.,.
Cc1cc(OCC(=O)OCC(=O)NCc2ccc3c(c2)OCO3)ccc1Cl,0,-7,10*,3,0,-12,-3
CN(C(=O)COC(=O)COc1ccc(N(C)S(=O)(=O)c2ccc(Cl)cc2)cc1)c1ccccc1,-5,-1,12*,3,10,-2,-1
CCOC(=O)Cn1cc(CN2CCS(=O)(=O)N(Cc3ccc(Cl)cc3)C(C(=O)OC)C2)nn1 (stereo not given),6,-1,2,.,.,.,.
Cc1cc(C)c(C)c(S(=O)(=O)N2CCC(C(=O)NCc3cccs3)CC2)c1C,-22,2,12*,5,-6,-9,-5
Cn1c(=O)c([N+](=O)[O-])c(N2CCSCC2)c2ccccc21,-5,5,0,9,0,.,.
CS(=O)(=O)N1CCC[C@]2(CC[C@H](CCC#N)O2)C1,6,-1,2,.,.,.,.
C=CCN(C)CC#Cc1ccc(OC)cc1,17,-2,1,.,.,.,.
Cc1ccc(C2CCC3(CCC(=O)N3CCO)CC2)cc1 (stereo not given),4,2,-2,.,.,.,.
CS(=O)(=O)n1nc(OC(=O)c2cccs2)cc1N,12,10,12*,3,10,-5,2
O=C(Cc1ccccc1Cl)Nc1ccc(S(=O)(=O)Nc2nccs2)cc1,-31,-8,1,-4,5,.,.
O=C(NCc1ccc2c(c1)OCO2)Nc1ccc([N+](=O)[O-])cc1,4,0,11*,9,-1,3,5
O=C(Nc1ccc2c(c1)OCO2)OC1CCC12CCCCC2 (stereo not given),2,1,1,.,.,.,.
O=C(N[C@@H](Cc1cccnc1)C(=O)N1CCC[C@H]1C(=O)NCCc1ccccc1Cl)c1ccccc1,-1,1,1,-5,7,.,.
Cc1onc(-c2ccccc2)c1NC(=O)N(CCC#N)Cc1cccs1,11,-2,10.0*,-8,-1,-6,1
COC(=O)C1=C(C)N(Cc2ccccc2C(F)(F)F)C(=NCc2ccc(OC)cc2)NC1c1ccccc1C(F)(F)F (stereo not given),-2,3,2,-2,5,.,.
COc1cccc(CNc2nc(NCC3CC3)nc3ccsc23)c1OC,-23,6,10.0*,8,6,-5,-2

# Compound activity from PubChem BioAssay.
